Publication PMC3074966 (European journal of medicinal chemistry, 2010)
Values belong to the compound of their own block, whether it stands above or below them.

How the values were obtained:
Jurkat cells = assay: Flow cytometric analysis of cell cycle distribution; type: cell-based, human; conditions: after 48 h of treatment (data not shown)
Summary of the method: (§1)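 Exponentially growing cells (5 × 10⁵) were exposed to varying concentrations of test compound for 24 and 48 h. They were then collected and fixed in ice-cold 70% ethanol, then treated with lysis buffer containing RNase A and 0.1% Triton X-100. Cells were stained with propidium iodide and analysed by flow cytometry, with sub-G1 (hypodiploid) DNA content scored at 48 h.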

HeLa cells [1] = assay: as above; type: cell-based, human; conditions: after 48 h of treatment (data not shown)
Summary of the method: as §1

[2] = system: panel of five human cell lines (HeLa, A549, HL-60, Jurkat, K562); assay: Antiproliferative assay, summary over the cell line panel; type: cell-based
HeLa cells [3] = assay: Western blot analysis; type: cell-based, human
HeLa cells [4] = assay: Annexin-V/PI assay; type: cell-based, human; conditions: 24 h, compared with control
HeLa cells [5] = assay: Mitochondrial membrane potential; type: cell-based, human; conditions: 24 and 48 h
HeLa cells [6] = assay: ROS production; type: cell-based, human; conditions: 24 and 48 h, HE and H2-DCFDA
caspase-3 in HeLa cells = assay: Caspase-3 assay; type: cell-based, human; conditions: 24 and 48 h
[7] = average antiproliferative activity

- fold lower IC50 than 3k ([2]; over the five cell lines): 2- to 15 fold
Structure (SMILES): CCOc1ccc(Nc2c(C(=O)c3cc(OC)c(OC)c(OC)c3)sc3ccccc23)cc1 [Compound 4e, (3-(4-Ethoxyphenylamino)benzo[b]thiophen-2-yl)(3,4,5-trimethoxyphenyl)methanone]
- hypodiploid peak (sub-G1) indicative of apoptosis (Jurkat cells): appeared in both cell lines
- hypodiploid peak (sub-G1) indicative of apoptosis (HeLa cells [1]): appeared in both cell lines
- fold increase in activity relative to unsubstituted 4a [2, 7]: 5 fold
- fold difference in average antiproliferative activity between 4e and 4d ([2]; most active vs least active 3-anilino derivative): 9 fold
- expression of Bax (HeLa cells [3]): remained unchanged
- expression of Bcl-2 (HeLa cells [3]): slight decrease
- cyclin B1 expression (HeLa cells [3]; 24 or 48 h): concentration-dependent increase
- phosphatase cdc25c (phosphorylation state) (HeLa cells [3]; 24 or 48 h): slower migrating forms of phosphatase cdc25c were present
- 89 kDa cleaved fragment of PARP (HeLa cells [3]; 24 h and 48 h): increased
- expression of p53 (HeLa cells [3]; increasing concentrations): no difference
- annexin-V positive cells (HeLa cells [4]): induced an accumulation of annexin-V positive cells
- mitochondrial membrane potential (Rho 123 fluorescence) (HeLa cells [5]): reduction of Rho 123 fluorescence intensity
- production of ROS (HeLa cells [6]): induces the production of large amounts of ROS
- activation of caspase-3 (caspase-3 in HeLa cells): activation of caspase-3 in a time- and concentration-dependent manner

- IC50 ([2]; Homo sapiens, read-out: IC50 against HeLa, HL-60, Jurkat and K562 cells): 1500 to 2100 nM
Structure (SMILES): COc1cc(C(=O)c2sc3ccccc3c2-c2ccccc2)cc(OC)c1OC [Compound 3a, (3,4,5-Trimethoxyphenyl)(3-phenylbenzo[b]thiophen-2-yl) methanone]

Structure (SMILES): COc1ccc(Nc2c(C(=O)c3cc(OC)c(OC)c(OC)c3)sc3ccccc23)cc1 [Compound 4d, (3-(4-Methoxyphenylamino)benzo[b]thiophen-2-yl)(3,4,5-trimethoxyphenyl)methanone]
- loss in activity relative to unsubstituted 4a [2, 7]: ~50%

Structure (SMILES): CCOc1ccc(Nc2c(C(=O)c3cc(OC)c(OC)c(OC)c3)sc3cc(C)ccc23)cc1 [Compound 4g, (3-(4-Ethoxyphenylamino)-6-methylbenzo[b]thiophen-2-yl) (3,4,5-trimethoxyphenyl)methanone]
- fold less potent than 4e ([2]; over the five cell lines): 4- to 20 fold
